Test results reported in ChEMBL document CHEMBL1142961, “Novel selective inhibitors of the zinc plasmodial aminopeptidase PfA-M1 as potential antimalarial agents” (J Med Chem, 2007).
≈ marks a conversion by molar mass, not a printed value.

Experiments:
Aminopeptidase N [1] = target: T1, Aminopeptidase N (Sus scrofa, UniProt P15145); test: Inhibition of pig kidney microsomal APN
T1 sequence (P15145 whole entry): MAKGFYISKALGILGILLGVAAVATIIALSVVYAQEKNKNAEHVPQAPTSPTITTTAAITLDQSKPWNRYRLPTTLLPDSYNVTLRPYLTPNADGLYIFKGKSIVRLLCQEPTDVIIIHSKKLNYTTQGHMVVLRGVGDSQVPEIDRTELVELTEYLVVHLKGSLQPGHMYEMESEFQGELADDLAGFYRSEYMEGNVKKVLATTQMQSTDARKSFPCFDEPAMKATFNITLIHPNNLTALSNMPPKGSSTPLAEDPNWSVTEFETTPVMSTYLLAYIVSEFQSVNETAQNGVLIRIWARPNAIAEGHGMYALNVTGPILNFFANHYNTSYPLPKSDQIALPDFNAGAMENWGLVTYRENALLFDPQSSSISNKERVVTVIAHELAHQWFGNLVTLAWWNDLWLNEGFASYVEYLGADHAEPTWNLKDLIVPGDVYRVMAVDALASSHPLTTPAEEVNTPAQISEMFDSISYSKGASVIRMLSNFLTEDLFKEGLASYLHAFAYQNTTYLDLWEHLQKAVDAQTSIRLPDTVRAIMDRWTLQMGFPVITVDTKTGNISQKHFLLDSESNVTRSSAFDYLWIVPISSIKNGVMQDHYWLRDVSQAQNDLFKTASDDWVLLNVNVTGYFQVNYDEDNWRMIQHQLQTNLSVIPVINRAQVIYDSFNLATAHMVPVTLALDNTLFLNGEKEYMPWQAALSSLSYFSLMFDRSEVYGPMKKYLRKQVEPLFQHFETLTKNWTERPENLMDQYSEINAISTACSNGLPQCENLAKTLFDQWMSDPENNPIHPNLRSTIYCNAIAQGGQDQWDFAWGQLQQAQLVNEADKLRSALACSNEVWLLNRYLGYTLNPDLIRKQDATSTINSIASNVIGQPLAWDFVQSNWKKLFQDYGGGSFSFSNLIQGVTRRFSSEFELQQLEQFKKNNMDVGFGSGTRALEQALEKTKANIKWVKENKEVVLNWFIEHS
Method in brief: (§1)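 Porcine kidney microsomal APN (ammonium sulfate suspension) diluted 600-fold in 25 mM Tris-HCl pH 7.4. Preincubated with inhibitor for 10 min at room temperature, then Leu-pNA added (0.3 mM stock). Hydrolysis followed at 405 nm at room temperature. Rates normalized to a no-inhibitor control. Single point at 10 µM; IC50 from concentration-velocity curves. Bestatin used as reference.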

[2] = target: T2, Aminopeptidase N (Sus scrofa) (UniProt P15145); test: Inhibition of pig kidney microsomal APN at 10 uM; method in brief: as §1
T2 sequence (whole entry): T1 sequence (P15145 whole entry)

Aminopeptidase N [3] = target: T3, Aminopeptidase N (Plasmodium falciparum FcB1/Columbia, UniProt O96935); test: Inhibition of Plasmodium falciparum FcB1 M1 aminopeptidase
T3 sequence (O96935 whole entry): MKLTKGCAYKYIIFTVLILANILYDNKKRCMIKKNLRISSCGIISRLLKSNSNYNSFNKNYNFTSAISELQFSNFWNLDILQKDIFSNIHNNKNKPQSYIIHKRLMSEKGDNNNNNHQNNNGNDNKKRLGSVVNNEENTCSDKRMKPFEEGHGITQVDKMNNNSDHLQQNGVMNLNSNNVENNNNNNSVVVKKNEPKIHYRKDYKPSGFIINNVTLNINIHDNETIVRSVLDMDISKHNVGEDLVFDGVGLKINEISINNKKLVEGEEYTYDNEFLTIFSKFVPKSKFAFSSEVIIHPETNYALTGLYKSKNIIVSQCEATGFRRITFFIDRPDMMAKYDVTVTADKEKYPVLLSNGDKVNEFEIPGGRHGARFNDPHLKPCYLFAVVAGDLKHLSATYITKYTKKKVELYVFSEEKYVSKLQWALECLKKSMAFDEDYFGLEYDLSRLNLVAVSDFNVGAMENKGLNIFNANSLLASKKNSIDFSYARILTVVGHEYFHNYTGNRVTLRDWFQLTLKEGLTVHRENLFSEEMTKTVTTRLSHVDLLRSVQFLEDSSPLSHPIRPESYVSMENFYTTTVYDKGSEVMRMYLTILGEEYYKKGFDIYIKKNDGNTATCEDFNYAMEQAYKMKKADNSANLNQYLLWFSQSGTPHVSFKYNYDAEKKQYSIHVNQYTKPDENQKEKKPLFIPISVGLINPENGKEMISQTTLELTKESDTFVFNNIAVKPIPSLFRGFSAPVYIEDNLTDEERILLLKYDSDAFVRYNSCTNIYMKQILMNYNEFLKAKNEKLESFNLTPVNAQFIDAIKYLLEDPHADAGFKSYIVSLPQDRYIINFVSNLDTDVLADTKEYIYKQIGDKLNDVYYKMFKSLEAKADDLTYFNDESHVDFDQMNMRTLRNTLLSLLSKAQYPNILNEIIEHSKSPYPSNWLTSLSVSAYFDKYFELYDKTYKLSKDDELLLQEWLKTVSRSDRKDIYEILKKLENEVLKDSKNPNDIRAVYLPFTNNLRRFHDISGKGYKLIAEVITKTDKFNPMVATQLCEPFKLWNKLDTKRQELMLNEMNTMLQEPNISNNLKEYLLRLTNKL
Method in brief: (§2)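 Native enzyme purified from P. falciparum FcB1, diluted 10-fold in 25 mM Tris-HCl pH 7.4. Preincubated with inhibitor for 10 min at room temperature, then Leu-pNA substrate added (0.3 mM stock, Km 0.099 mM). Kinetics followed at 405 nm at room temperature. Initial velocities normalized to a no-inhibitor control. Single-point screen at 10 µM; IC50 from velocity versus inhibitor concentration curves. Bestatin used as reference.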

[4] = target: T4, Aminopeptidase N (Plasmodium falciparum FcB1/Columbia) (UniProt O96935); test: Inhibition of Plasmodium falciparum FcB1 M1 aminopeptidase at 10 uM; method in brief: as §2
T4 sequence (whole entry): T3 sequence (O96935 whole entry)

[5] = Stability in Zucker FA/FA rat plasma at 37degC; format: ADME, organism-based; details: read-out: Stability (converted)
Method in brief: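 Compound at 100 µM final in male Zucker FA/FA rat plasma, stirred at 37 °C. Samples taken from 0 to 96 h, acidified with 0.14 M phosphoric acid and spiked with internal standard. Extracted three times with AcOEt and quantified by LC-MS-MS (MRM). Half-life derived.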

Plasmodium falciparum [6] = test: Antimalarial activity against chloroquine-sensitive Plasmodium falciparum F32; format: functional, organism-based
Method in brief: (§3)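 Asexual P. falciparum kept continuously on human erythrocytes; modified semiautomated microdilution method. Serially diluted drug added to asynchronous cultures (0.5% parasitemia, 1% final hematocrit) for 24 h at 37 °C, then [3H]hypoxanthine added per well. Growth inhibition from incorporated radioactivity relative to drug-free control on the same plate; IC50 from concentration-response curve, mean of three independent experiments.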

[7] = Distribution coefficient, log D at pH 7.4; format: physicochemical; details: octanol/water
Method in brief: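 10 mM DMSO stock added to 1:1 octanol/PBS pH 7.4 and shaken for 2 h at room temperature. Phases separated and each quantified by LC-MS-MS. Log D taken as the log of the octanol/PBS concentration ratio from mass signals.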

[8] = Selectivity ratio, IC50 for pig APN /IC50 for Plasmodium falciparum FcB1 M1
Method in brief: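 Ratio of IC50 values (APN/PfA-M1) from two parallel assays: native PfA-M1 purified from P. falciparum FcB1 (diluted 10-fold) and porcine kidney microsomal APN (diluted 600-fold), both in 25 mM Tris-HCl pH 7.4. Enzyme was preincubated 10 min at room temperature with inhibitor, then Leu-pNA added (0.3 mM solution). Kinetics were read at 405 nm, initial velocities normalized to no-inhibitor controls, and IC50 was taken from velocity–concentration plots.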

Plasmodium falciparum [9] = test: Antimalarial activity against chloroquine-resistant Plasmodium falciparum FcB1; format: functional, organism-based; method in brief: as §3
[10] = Solubility at pH 7.4; format: physicochemical; details: buffer
Method in brief: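 10 mM DMSO stock diluted 50-fold into PBS pH 7.4 or MeOH. Shaken for 24 h at room temperature, centrifuged and filtered at 0.45 µm. Analysed by LC-MS-MS; solubility taken as the PBS/MeOH mass-signal area ratio.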

IC50 (Aminopeptidase N [1]) [nM] | inhibition [2] [%] | IC50 (Aminopeptidase N [3]) [nM] | inhibition [4] [%] | SMILES | half-life [5] [h] | IC50 (Plasmodium falciparum [6]) [nM] | logD [7] | Ratio IC50 [8] | IC50 (Plasmodium falciparum [9]) [nM] | solubility [10] [µM]
> 10000 | 79 | 164 | 96 | O=C(NO)C(Cc1cccc(Oc2ccccc2)c1)C(=O)NCc1ccccc1 (stereo not drawn) |  |  |  |  |  | 
3240 |  | 13 |  | O=C(NO)/C(=C\c1ccccc1)C(=O)NCCCCc1ccccc1 |  |  |  |  |  | 
> 10000 | 81 | 46 | 94 | O=C(NO)C(Cc1ccccc1)C(=O)NCCCCc1ccccc1 (stereo not drawn) |  |  |  |  |  | 
> 10000 |  | 330 |  | O=C(NO)/C(=C/c1ccccc1)C(=O)NCc1ccc(F)cc1 |  |  |  |  |  | 
> 10000 |  | > 10000 |  | O=C(NCc1ccc(F)cc1)c1cc2ccccc2n(O)c1=O | > 48 |  |  |  |  | 
2530 | 76 | 130 | 96 | O=C(NO)C(Cc1cccc(Oc2ccccc2)c1)C(=O)NCc1ccc(Cl)cc1 (stereo not drawn) |  |  |  |  |  | 
 | 39 | 495 | 19 | CC(C)CC(C(=O)NO)C(=O)NCc1ccccc1 (stereo not drawn) |  |  |  |  |  | 
> 10000 |  | > 10000 |  | O=C(NCCCCc1ccccc1)c1cc2ccccc2n(O)c1=O |  |  |  |  |  | 
 | 83 | 2510 | 87 | O=C(NO)C(Cc1ccccc1)C(=O)NCc1cccc(Oc2ccccc2)c1 (stereo not drawn) |  |  |  |  |  | 
 | 92 | 3900 | 85 | CC(C)CC(C(=O)NO)C(=O)NCc1ccc(F)cc1 (stereo not drawn) |  |  |  |  |  | 
1310 | 85 | 41 | 95 | Cc1ccccc1CNC(=O)C(Cc1ccccc1)C(=O)NO (stereo not drawn) |  |  |  |  |  | 
 | 95 | 790 | 98 | CC(C)CC(C(=O)NO)C(=O)NCCCc1ccccc1 (stereo not drawn) |  |  |  |  |  | 
 | 80 | 170 | 93 | O=C(NO)C(Cc1ccccc1)C(=O)NCc1ccc(Cl)cc1 (stereo not drawn) |  |  |  |  |  | 
8580 |  | 91 |  | CC(C)CC(C(=O)NO)C(=O)NCc1cccc2ccccc12 (stereo not drawn) |  |  |  |  |  | 
 | 50 | 253 | 84 | O=C(NO)C(Cc1ccccc1)C(=O)N1CCc2ccccc2C1 (stereo not drawn) |  |  |  |  |  | 

SMILES | IC50 (Aminopeptidase N [1]) [nM] | inhibition [2] [%] | IC50 (Aminopeptidase N [3]) [nM] | inhibition [4] [%] | half-life [5] [h] | IC50 (Plasmodium falciparum [6]) [nM] | logD [7] | Ratio IC50 [8] | IC50 (Plasmodium falciparum [9]) [nM] | solubility [10] [µM]
O=C(NO)C(Cc1ccccc1)C(=O)NCc1ccc(F)cc1 (stereo not drawn) | 3620 | 72 | 27 | 91 | 0.75 | 57000 | 1.2 | 134 | 59000 | > 200
O=C(NO)/C(=C\c1ccccc1)C(=O)NCc1ccc(F)cc1 | 1370 |  | 6 |  | 22 | 13000 | 1.1 | 229 | 24000 | 198 (≈ 62.2 µg/mL)
